The results in this text go back to ChEMBL document CHEMBL2331151 (Bioorg Med Chem, 2013).

The nature of data set [1]: AUC (0 to 24 hrs) in Sprague-Dawley rat at 5 mg/kg, po. The format is ADME, organism-based. Further details: time < 24 hr, dose 5 mg/kg, route oral. The note with it: plasma. The essentials: (§1)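 Compound given as a suspension by oral gavage to Sprague–Dawley rats as a single dose (5 mg/kg in the single-dose comparison; doses from 0.1–100 mg/kg in the dose-dependence study).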

Data set [2] is described as follows: Half life in Sprague-Dawley rat at 5 mg/kg. The format is ADME, organism-based. Further details: dose 5 mg/kg. The note with it: in vivo.
Data set [3] in a line: Oral bioavailability in Sprague-Dawley rat at 5 mg/kg. The format is ADME, organism-based. The note with it: in vivo.
Data set [4] has as its system Liver microsomes. Put plainly: Drug metabolism in rat liver microsomes in presence of S9 fractions. Type of data set: ADME, Microsome. The method in brief: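 Compound incubated with the S-9 fraction of rat liver microsomes to measure in vitro clearance. Primary metabolites formed during the incubation were identified.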
(In general: Microsomes from liver hold many membrane-bound enzymes, among them those of drug oxidation.)

Data set [5] is described as follows: Cmax in Sprague-Dawley rat at 5 mg/kg, po. Further details: dose 5 mg/kg, route oral. The format is ADME, organism-based. Conditions: in vivo. The essentials:
as §1

Data set [6] is described as follows: Cmax in Sprague-Dawley rat at 0.3 mg/kg, po. The format is ADME, organism-based. Further details: dose 0.3 mg/kg, route oral. Conditions: in vivo. The method in brief: as §1
Data set [7] is described as follows: AUC (0 to 24 hrs) in Sprague-Dawley rat at 2 mg/kg, po. The format is ADME, organism-based. The note with it: plasma. More on the design: time < 24 hr, dose 2 mg/kg, route oral. The method in brief:
as §1

Data set [8] is described as follows: Cmax in Sprague-Dawley rat at 0.1 mg/kg, po. The format is ADME, organism-based. More on the design: dose 0.1 mg/kg, route oral. The note with it: in vivo. The essentials:
as §1

Data set [9] can be described thus: AUC (0 to 24 hrs) in Sprague-Dawley rat at 30 mg/kg, po. Type of data set: ADME, organism-based. Further details: time < 24 hr, dose 30 mg/kg, route oral. Conditions: plasma. The essentials:
as §1

Data set [10] can be described thus: AUC (0 to 24 hrs) in Sprague-Dawley rat at 1 mg/kg, po. Type of data set: ADME, organism-based. Further details: time < 24 hr, dose 1 mg/kg, route oral. Conditions: plasma. The essentials:
as §1

Data set [11] is described as follows: AUC (0 to 24 hrs) in Sprague-Dawley rat at 0.1 mg/kg, po. The format is ADME, organism-based. More on the design: time < 24 hr, dose 0.1 mg/kg, route oral. Conditions: plasma. The method in brief: as §1
Data set [12] in a line: AUC (0 to 24 hrs) in Sprague-Dawley rat at 0.3 mg/kg, po. The format is ADME, organism-based. More on the design: time < 24 hr, dose 0.3 mg/kg, route oral. Conditions: plasma. The method in brief:
as §1

The nature of data set [13]: Cmax in Sprague-Dawley rat at 100 mg/kg, po. The format is ADME, organism-based. Further details: dose 100 mg/kg, route oral. Conditions: in vivo. The method in brief: as §1
The nature of data set [14]: Cmax in Sprague-Dawley rat at 2 mg/kg, po. Further details: dose 2 mg/kg, route oral. The note with it: in vivo. Type of data set: ADME, organism-based. The essentials:
as §1

Data set [15] can be described thus: AUC (0 to 24 hrs) in Sprague-Dawley rat at 100 mg/kg, po. The format is ADME, organism-based. More on the design: time < 24 hr, dose 100 mg/kg, route oral. The note with it: plasma. The essentials: as §1
Data set [16] in a line: Cmax in Sprague-Dawley rat at 1 mg/kg, po. The format is ADME, organism-based. Further details: dose 1 mg/kg, route oral. Conditions: in vivo. The method in brief:
as §1

The nature of data set [17]: Cmax in Sprague-Dawley rat at 30 mg/kg, po. The format is ADME, organism-based. Further details: dose 30 mg/kg, route oral. Conditions: in vivo. The essentials: as §1

SMILES strings stand for the structures.

As usually defined, the AUC(0-t) is exposure summed from dosing to a finite time, without extrapolation to infinity. The low end stands for less exposure, the high end for more exposure. The compound `O=S(=O)(Nc1cc(Cl)c(Oc2cncc(Cl)c2)c(Cl)c1)c1ccc(Cl)cc1Cl` gave an AUC(0-t) at 24 h in data set [1] of 4.8 µM·h.

In general, half-life refers to the time needed for the level to fall by half in the phase considered. Low readings indicate rapid decline, high ones slow decline. The bioavailability is the share of a dose that reaches the circulation, judged against a reference dose that is usually intravenous. A lower bioavailability goes with poor availability. Take `CCNC(=O)c1cc(NS(=O)(=O)c2cc(C)c(Cl)cc2Cl)ccc1Oc1cncc(Cl)c1`: the half-life in data set [2] was 40 min. The compound further registered a bioavailability in data set [3] of 8%. This compound gave an AUC(0-t) at 24 h in data set [1] of 1.6 µM·h. The Drug metabolism result in data set [4] is recorded as “Active”.

The Cmax is the peak of the concentration-time curve. For the compound `O=S(=O)(Nc1ccc(Oc2cnc3ccccc3c2)c(Cl)c1)c1ccc(Cl)cc1Cl`, in data set [1], the AUC(0-t) at 24 h amounted to 105 µM·h. Besides, the Cmax in data set [5] amounted to 11000 nM.

The compound `O=S(=O)(Nc1ccc(Oc2cnc3ccccc3c2)c(F)c1)c1ccc(Cl)cc1Cl` registered an AUC(0-t) at 24 h in data set [1] of 82 µM·h. Also, the Cmax in [5] amounted to 4800 nM.

`O=S(=O)(Nc1cc(Cl)c(Oc2cnc3ccccc3c2)c(Cl)c1)c1ccc(C(F)(F)F)cc1Cl` registered an AUC(0-t) at 24 h in data set [1] of 112 µM·h. In [5], this compound displayed a Cmax of 8500 nM.

In data set [1], `CC(=O)c1cc(NS(=O)(=O)c2ccc(Cl)cc2Cl)ccc1Oc1cnc2ccccc2c1` yielded an AUC(0-t) at 24 h of 3.4 µM·h. In addition, in data set [5], the Cmax was 920 nM.

In [1], `N#Cc1cc(NS(=O)(=O)c2ccc(Cl)cc2Cl)ccc1Oc1cncc(Cl)c1` displayed an AUC(0-t) at 24 h of 31 µM·h.

On to `O=S(=O)(Nc1cc(Cl)c(Oc2cnc3ccccc3c2)c(Cl)c1)c1ccc(Cl)cc1Cl` [INT131], for which the Cmax in data set [6] is 130 nM; in [8] it was 80 nM; in [13], 6100 nM; in data set [14], 660 nM; in data set [16], 390 nM; in data set [5] it was 1100 nM. Also, the Cmax in data set [17] came out at 4300 nM. Also, the AUC(0-t) at 24 h was 8.3 µM·h in [7]; 71 µM·h in data set [9]; 5.1 µM·h in data set [10]; 1.1 µM·h in data set [11]; 30 µM·h in [1]; 2.6 µM·h in [12]. Also, in data set [15], the AUC(0-t) at 24 h was 100 µM·h.
